Test results published in ChEMBL document CHEMBL1134485, “Diguanidino and "reversed" diamidino 2,5-diarylfurans as antimicrobial agents” (2001).
In brackets after ≈: the same amount, converted by molar mass.

Key:
[1] = tested on: Candida albicans; assay: In vitro minimum fungicidal concentration against Candida albicans.; format: functional
Procedure, shortened: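 Yeast MFC: after broth macrodilution (RPMI 1640/MOPS pH 7.0, 0.5 × 10³ to 2.5 × 10³ CFU/mL, 35 °C, 48 h or 72 h for C. neoformans, drug 100 to 0.09 µg/mL), 100 µL from tubes with complete inhibition plated on Sabouraud agar; lowest concentration yielding three or fewer colonies recorded.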

[2] = tested on: Candida albicans; assay: In vitro minimum inhibitory concentration against Candida albicans.; format: functional
[3] = tested on: Mycobacterium tuberculosis; assay: In vitro minimum inhibitory concentration required to inhibit Mycobacterium tuberculosis; format: functional
Procedure, shortened: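 M. tuberculosis H37Rv grown in BACTEC 12B medium; fluorometric broth microdilution (Microplate Alamar Blue Assay). […] MIC = lowest concentration reducing relative fluorescence units by ≥90% relative to control culture. Testing done by TAACF.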

[4] = tested on: Nucleic Acid
[5] = tested on: Nucleic Acid; remark: listed apart in the source
[6] = tested on: Aspergillus fumigatus; assay: In vitro minimum fungicidal concentration required to inhibit Aspergillus fumigatus(MFC); format: functional
Procedure, shortened: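 Mould MFC: 100 µL aliquots from macrodilution tubes (RPMI 1640/MOPS pH 7.0, 0.5 × 10³ to 2.5 × 10³ CFU/mL conidial inoculum, 30 °C, 48-72 h, drug 100 to 0.09 µg/mL) showing complete growth inhibition plated on Sabouraud agar; MFC taken as lowest drug concentration giving three or fewer colonies.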

[7] = tested on: Aspergillus fumigatus; assay: Antimicrobial activity against Aspergillus fumigatus (MIC); format: functional
[8] = tested on: Aspergillus fumigatus; assay: In vitro antimicrobial activity against Aspergillus fumigatus (MIC); format: functional
[9] = tested on: Nucleic Acid; assay: DNA binding affinity to poly dA.dT; format: nucleic-acid assay

| SMILES | MFC [1] | MIC [2] | MIC [3] | ΔTm [4] | ΔTm [5] | MFC [6] | MIC [7] | MIC [8] | ΔTm [9] |
| --- | --- | --- | --- | --- | --- | --- | --- | --- | --- |
| Cl.Cl.N=C(Nc1ccc(-c2ccc(-c3ccc(NC(=N)c4ccccc4)cc3)o2)cc1)c1ccccc1 | 50 µg/mL | 25 µg/mL | 1.56 µg/mL | 28.6 | 15 | – | – | – | – |
| COc1cc(NC(=N)N)ccc1-c1ccc(-c2ccc(NC(=N)N)cc2OC)o1.Cl.Cl | 100 µg/mL | 10 µg/mL | 16 µg/mL | 15.2 | 2.8 | 100 µg/mL | 100 µg/mL | – | – |
| N=C(Nc1ccc(-c2ccc(-c3ccc(NC(=N)C4CCCCC4)cc3)o2)cc1)C1CCCCC1 | – | > 100 µg/mL | ≤ 6.25 µg/mL | 26.7 | 12.8 | > 100 µg/mL | 100 µg/mL (≈ 213 µM) | – | – |
| Cc1cc(NC(=N)c2ccccc2)ccc1-c1ccc(-c2ccc(NC(=N)c3ccccc3)cc2C)o1 | 6.25 µg/mL (≈ 12.9 µM) | 3.12 µg/mL (≈ 6.44 µM) | 3.13 µg/mL (≈ 6.46 µM) | 24.9 | 7.8 | – | – | – | – |
| Cc1cc(NC(=N)c2ccccn2)ccc1-c1ccc(-c2ccc(NC(=N)c3ccccn3)cc2C)o1 | 10 µg/mL (≈ 20.6 µM) | 10 µg/mL (≈ 20.6 µM) | ≤ 1 µg/mL | 22.6 | 8.9 | 100 µg/mL (≈ 206 µM) | 10 µg/mL (≈ 20.6 µM) | – | – |
| Cl.Cl.N=C(N)Nc1ccc(-c2ccc(-c3ccc(NC(=N)N)cc3)o2)cc1 | 25 µg/mL | 12.5 µg/mL | 3.13 µg/mL | 21.6 | 10.8 | > 100 µg/mL | – | 100 µg/mL | – |
| CO[C@H]1/C=C/O[C@@]2(C)Oc3c(C)c(O)c4c(O)c(c(/C=N/N5CCN(C)CC5)c(O)c4c3C2=O)NC(=O)/C(C)=C\C=C\[C@H](C)[C@H](O)[C@@H](C)[C@@H](O)[C@@H](C)[C@H](OC(C)=O)[C@@H]1C [RIFAMPIN] | – | – | 0.062 µg/mL (≈ 0.0753 µM) | – | – | – | – | – | – |
| Cc1cc(NC(=N)c2ccc3ccccc3n2)ccc1-c1ccc(-c2ccc(NC(=N)c3ccc4ccccc4n3)cc2C)o1 | 100 µg/mL (≈ 170 µM) | 100 µg/mL (≈ 170 µM) | – | – | 1.1 | – | 100 µg/mL (≈ 170 µM) | – | 7.5 |
| COc1cc(NC(=N)c2ccccn2)ccc1-c1ccc(-c2ccc(NC(=N)c3ccccn3)cc2OC)o1 | ≤ 1 µg/mL | ≤ 1 µg/mL | ≤ 1 µg/mL | 19 | 7.8 | ≤ 1 µg/mL | ≤ 1 µg/mL | – | – |
| N=C(Nc1ccc(-c2ccc(-c3ccc(NC(=N)c4ccccn4)cc3Cl)o2)c(Cl)c1)c1ccccn1 | > 100 µg/mL | 100 µg/mL (≈ 190 µM) | 8 µg/mL (≈ 15.2 µM) | 5.2 | 0 | – | > 100 µg/mL | – | – |
